Assay outcomes as filed in PubChem.
DENV2 CPE – inhibitors of DENV2 cytopathic effect, primary screen, cell-based, plate reader, single concentration. DENV2-infected cells, cytopathic effect rescue. CPE inhibition, % at 9.99 µM. 1.7% of 350,000 active; in the data active means CPE inhibition above about 20%, passing the limit was not always enough; inconclusive means no clear call, values can overlap the other calls; tested in BHK-21 cells;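 further: 0% = median of neutral control wells and 100% = median of positive control wells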
E-sel inducer – E-selectin induction in HUVECs, primary screen, imaging, HUVEC, immunofluorescence imaging, single point; 0.37% of 260,000 active; AID 686992, 2013; normalized: neutral wells 0, TNF-alpha wells 100; P16581; activation, % at 7.58 µM;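 active means mean E-selectin-positive cell signal at least 10% of the positive control, reached in at least 60% of replicates, without over 20% cell loss; inconclusive means no rule given, readout overlaps actives, possibly toxicity-flagged; inactive means the rest, including those meeting only one limit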
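assay system = HUVEC, human umbilical vein endothelial cells | input = 3,000 HUVEC seeded per well | medium = EGM-2 growth medium on 0.1% gelatin-coated wells | dosing = one compound dose added by pin transfer | signal = immunofluorescence imaging | read-out basis = % PE-positive cells | control set = TNF-alpha, DMSO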
SIRT5 block – SIRT5 desuccinylase inhibitors, primary screen, biochemical, fluorescence imaging, single point, set 5. NAD-dependent protein deacylase sirtuin-5, mitochondrial (Homo sapiens), Q9NXA8. Purified SirT5, succinyl-peptide AMC, trypsin-coupled fluorescence. inhibition, % at 15 µM. 1.1% of 330,000 active. AID 652115, 2013; in the data active means inhibition above about 15%; inconclusive means no clear call, values can overlap the other calls
Target sequence (Q9NXA8 whole entry, looked up): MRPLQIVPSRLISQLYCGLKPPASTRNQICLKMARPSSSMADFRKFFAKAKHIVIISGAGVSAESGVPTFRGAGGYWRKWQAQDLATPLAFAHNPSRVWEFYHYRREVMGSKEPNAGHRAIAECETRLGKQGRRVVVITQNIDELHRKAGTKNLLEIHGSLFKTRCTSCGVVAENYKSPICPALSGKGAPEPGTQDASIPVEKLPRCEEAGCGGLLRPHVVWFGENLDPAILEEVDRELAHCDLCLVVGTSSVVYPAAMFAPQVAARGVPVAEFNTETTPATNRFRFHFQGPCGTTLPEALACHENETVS
* = called active by the depositor. Rows were chosen to be rich in hits. Some 2.8% of all compounds tested hit in one or more screens of this group.

For CCC(=O)Nc1ccc2c(c1)C(=O)N(C)C[C@H](OC)[C@H](C)CN(Cc1ccncc1)[C@H](C)CO2 the results were DENV2 CPE 2.1, E-sel inducer 0.1 and SIRT5 block -5.3.
CCOc1cc(/C=C2/SC(=S)NC2=O)ccc1OC(=O)c1ccco1 was read as DENV2 CPE 5.4 and SIRT5 block -3.5.
O=C(COc1ncnc2sccc12)NC1CCS(=O)(=O)C1 (stereo not drawn) was read as DENV2 CPE 28.0*, E-sel inducer -0.3 and SIRT5 block 7.0.
COc1ccc2c3c(n(C)c2c1)[C@H](CO)NCC31CCN(Cc2ccccc2F)CC1 was read as DENV2 CPE 30.8* and E-sel inducer 0.1.
`Cc1ccc(S(=O)(=O)N(C)C[C@@H]2Oc3ccc(NC(=O)c4ccncc4)cc3CC(=O)N([C@@H](C)CO)C[C@@H]2C)cc1` gave DENV2 CPE 56.8*, E-sel inducer 0.0 and SIRT5 block -1.7.
Screening CC(C)(C)OC(=O)C(Cc1ccc(OC(C)(C)C)cc1)NC(=O)CNC(=O)OCc1ccccc1 (stereo not drawn) returned DENV2 CPE 76.7*, E-sel inducer -0.5 and SIRT5 block 9.4.
Screening COCC(=O)N1CC(=O)N2[C@@H](CO)[C@H](c3ccc(C#CC4CCCC4)cc3)[C@@H]2C1 returned DENV2 CPE 4.8, E-sel inducer 0.0 and SIRT5 block 4.5.
`O=C(C[C@@H]1CC[C@H]2[C@@H](COC[C@H](O)CN2C(=O)c2ccc3c(c2)OCO3)O1)NCCN1CCCCC1` gave DENV2 CPE -0.1, E-sel inducer 0.0 and SIRT5 block -2.4.
For Cc1cccc(OCCCN2CCC(C(O)(c3ccccc3)c3ccccc3)CC2)c1 the results were DENV2 CPE 34.5*, E-sel inducer -0.2 and SIRT5 block -0.4.
`O=C(Nc1ccc(C(O)c2ccccc2)cc1)[C@@H]1O[C@H](CO)[C@H](O)[C@H](O)[C@H]1O` (stereo partly drawn) gave DENV2 CPE 7.5 and E-sel inducer -0.1.
For O=C(C[C@H]1CC[C@H]2[C@@H](COC[C@H](O)CN2Cc2cccc(F)c2)O1)NCc1cccc(F)c1 the results were DENV2 CPE -4.5, E-sel inducer -0.1 and SIRT5 block -0.3.
CNC[C@@H]1Oc2ccc(NC(=O)Cn3cnnn3)cc2CC(=O)N([C@@H](C)CO)C[C@@H]1C was read as E-sel inducer -13.8.
`CO[C@@H]1CN(C)C(=O)c2ccc(NS(=O)(=O)c3ccc(Oc4ccccc4)cc3)cc2OC[C@@H](C)NC[C@@H]1C` gave E-sel inducer -0.2.
CO[C@H]1CN(C)C(=O)c2ccc(NC(C)=O)cc2OC[C@H](C)NC[C@@H]1C was read as DENV2 CPE 9.8, E-sel inducer -0.1 and SIRT5 block -1.6.
COC(=O)c1c(CCl)noc1C(=O)NCC1CCCO1 (stereo not drawn) was read as DENV2 CPE 32.9*, E-sel inducer -0.2 and SIRT5 block 0.8.
`CO[C@@H]1CN(C)C(=O)c2cc(NC(=O)c3ccccc3)ccc2OC[C@@H](C)N(C)C[C@@H]1C` gave DENV2 CPE 0.5, E-sel inducer -0.2 and SIRT5 block 3.3.
For CC[C@@H](C)C(NC(=O)OC(C)(C)C)c1cn([C@@H](CCCCNC(=O)OC(C)(C)C)C(=O)N2CCN(C(=O)OC(C)(C)C)CC2)nn1 (stereo partly drawn) the results were DENV2 CPE -6.6, E-sel inducer 1.3 and SIRT5 block 16.3*.
Screening O=C(CSc1ccccn1)N/N=C/c1cccc([N+](=O)[O-])c1 returned DENV2 CPE 46.4* and SIRT5 block 1.6.
`CCCC(CCC(=O)Nc1cccc([N+](=O)[O-])c1)C(=O)O` (stereo not drawn) gave DENV2 CPE 1.0, E-sel inducer 3.6 and SIRT5 block -0.2.
For CCC(=O)N[C@@H]1CC[C@H](CC(=O)NCC2CC2)O[C@H]1CO the results were DENV2 CPE 11.8, E-sel inducer -0.2 and SIRT5 block -1.3.
For C[C@@H](NC(=O)C[C@@H]1C[C@@H]2c3cc(NC(=O)CN(C)C)ccc3O[C@@H]2[C@H](CO)O1)c1ccccc1 the results were DENV2 CPE -1.9, E-sel inducer -0.2 and SIRT5 block -2.3.
O=c1ccc2c(-c3ccccc3)c3ccc(O)cc3oc-2c1 was read as DENV2 CPE -0.2, E-sel inducer -0.1 and SIRT5 block 2.0.
Screening COc1ccc(C(=O)C2CCCN(S(=O)(=O)C(C)C)C2)c(C)c1 (stereo not drawn) returned DENV2 CPE -4.6 and SIRT5 block 24.6*.
For O=C(C[C@@H]1CC[C@H]2[C@@H](COC[C@@H](O)CN2Cc2ccc(Cl)cc2)O1)NCCc1ccccc1 the results were DENV2 CPE 6.6, E-sel inducer 0.1 and SIRT5 block -0.7.
For CCC(=O)Nc1ccc2c(c1)OC[C@@H](C)N(CC1CCOCC1)C[C@H](C)[C@H](OC)CN(C)C2=O the results were DENV2 CPE -4.3, E-sel inducer 0.1 and SIRT5 block 1.7.
Screening C[C@H](CO)N1C[C@H](C)[C@H](CN(C)C(=O)c2ccncc2)OCCCC[C@H](C)Oc2ccc(NC(=O)C3CCCCC3)cc2C1=O returned E-sel inducer -0.1.
For COCCOC(=O)N1C(=O)[C@@]2(c3cc(C#CCCO)ccc31)[C@H](C(=O)N1CCN(c3ncccn3)CC1)[C@H]1C(=O)O[C@H](c3ccccc3)[C@H](c3ccccc3)N1[C@@H]2c1ccccc1OCCO the results were DENV2 CPE 4.0 and SIRT5 block 14.4.
For Cc1noc(C)c1S(=O)(=O)Nc1ccc2c(c1)C(=O)N([C@@H](C)CO)C[C@H](C)[C@H](CN(C)Cc1ccc(C(F)(F)F)cc1)OCCCC[C@@H](C)O2 the results were DENV2 CPE 6.7 and E-sel inducer -0.3.
For COc1cccc(NC(=O)CN(C)CC(=O)NCc2ccc(F)cc2)c1 the results were DENV2 CPE 2.8, E-sel inducer 0.5 and SIRT5 block 4.9.
CC(C)NC(=O)N1C[C@@H]2[C@H](c3ccccc31)[C@@H](CO)N2C(=O)c1ccccn1 was read as DENV2 CPE -14.1, E-sel inducer -0.1 and SIRT5 block -1.4.
`CCN(CC)CCCn1c2c(c(SCC(=O)Nc3cc(C)cc(C)c3)nc1=O)CCC2` gave DENV2 CPE 22.5* and SIRT5 block -2.0.
COc1cc(C(CCN2CCOCC2)c2c(OC)cc(OC)c3c(C)cc(=O)oc23)cc(OC)c1OC (stereo not drawn) was read as E-sel inducer 0.2.
